# The list is not random: actives were taken first. Their share in the collection is about 4.7%.
# Jurkat NFkB inh = lowers PMA/ionomycin-induced NF-kB signal in Jurkat cells | PMA/ionomycin-induced NF-kB luciferase reporter, luminescence | inhibition, % at 4 µM | hit rate 0.53% among 330,000 | AID 435003; in the data active = inhibition above about 50%
# VIM-2 inh = inhibitors of Pseudomonas aeruginosa VIM-2 metallo-beta-lactamase; AID 1527; hit rate 0.89% among 290,000; inhibition, % at 5.6 µM; purified VIM-2, nitrocefin hydrolysis, epi-absorbance fluorescence;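 active = inhibition above the mean of all tested compounds plus 3 SD, cutoff set per screening run, cut at about 7.5% in these data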;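 note: red hydrolysis product quenches plate fluorescence so inhibitors raise well fluorescence; 0% = enzyme with DMSO and 100% = DMSO without enzyme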
# 697 NFkB inh = inhibitors of the PMA/ionomycin-induced NF-kB reporter in 697 B cells; AID 435022; 697 B-cell NF-kB luciferase reporter, 16 h; inhibition, % at 4 µM; hit rate 0.33% among 330,000; in the data active = inhibition above about 35%
# aSyn UTR inh = MLPCN primary screen, SNCA 5' untranslated region; alpha-synuclein 5'UTR reporter, inhibitor activity; inhibition, % (tested at 7.5 µM); hit rate 0.82% among 300,000; in the data active = inhibition above about 60%;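 note: H4 neuroglioblastoma cells stably carrying SNCA 5'UTR luciferase fusion; 0% = DMSO wells and 100% = positive control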
# IMP-1 inhibitor = inhibitors of Pseudomonas aeruginosa IMP-1 metallo-beta-lactamase | hit rate 0.45% among 290,000 | purified IMP-1, nitrocefin hydrolysis, epi-absorbance fluorescence | AID 1556 | inhibition, % at 5.6 µM;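 active = inhibition above the mean plus 3 SD of all compounds in the same screening run, cut at about 4.5% in these data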;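 note: 0% = IMP-1 with DMSO and 100% = DMSO wells lacking enzyme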
#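 Assay system: purified recombinant IMP-1 beta-lactamase. Input: IMP-1 0.2 nM before substrate addition. Buffer or medium: Zinc- and detergent-supplemented HEPES buffer, pH 7.1. Schedule: 25 °C, 15 min preincubation, 25 min reaction. Signal: Epi-absorbance fluorescence, 480 nm excitation, 530 nm emission. Evaluation: percent inhibition from optical density relative to buffer-blank wells.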
# Mdm2-MdmX inh = inhibitors of human Mdm2/MdmX interaction. AID 485346. hit rate 3% among 330,000. O15151+Q00987. SaOS-2 split-luciferase Mdm2/MdmX complementation, luminescence. inhibition, % at 8 µM;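 active = inhibition of at least 50% at 8 µM in the primary screen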
# Target sequence (O15151 whole entry, looked up): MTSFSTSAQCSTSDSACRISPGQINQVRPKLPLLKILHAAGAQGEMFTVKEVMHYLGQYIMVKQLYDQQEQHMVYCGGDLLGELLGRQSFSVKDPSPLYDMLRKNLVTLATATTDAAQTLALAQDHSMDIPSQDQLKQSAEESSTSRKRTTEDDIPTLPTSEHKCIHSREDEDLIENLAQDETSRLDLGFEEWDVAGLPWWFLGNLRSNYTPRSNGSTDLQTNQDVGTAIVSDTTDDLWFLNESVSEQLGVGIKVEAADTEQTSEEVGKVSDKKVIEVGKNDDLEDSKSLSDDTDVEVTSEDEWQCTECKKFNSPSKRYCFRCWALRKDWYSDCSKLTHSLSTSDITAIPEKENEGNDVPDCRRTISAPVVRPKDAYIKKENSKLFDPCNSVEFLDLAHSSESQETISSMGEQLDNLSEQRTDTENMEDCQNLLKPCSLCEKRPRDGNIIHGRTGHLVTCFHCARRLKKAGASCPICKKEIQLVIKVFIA
# Target sequence (Q00987 whole entry, looked up): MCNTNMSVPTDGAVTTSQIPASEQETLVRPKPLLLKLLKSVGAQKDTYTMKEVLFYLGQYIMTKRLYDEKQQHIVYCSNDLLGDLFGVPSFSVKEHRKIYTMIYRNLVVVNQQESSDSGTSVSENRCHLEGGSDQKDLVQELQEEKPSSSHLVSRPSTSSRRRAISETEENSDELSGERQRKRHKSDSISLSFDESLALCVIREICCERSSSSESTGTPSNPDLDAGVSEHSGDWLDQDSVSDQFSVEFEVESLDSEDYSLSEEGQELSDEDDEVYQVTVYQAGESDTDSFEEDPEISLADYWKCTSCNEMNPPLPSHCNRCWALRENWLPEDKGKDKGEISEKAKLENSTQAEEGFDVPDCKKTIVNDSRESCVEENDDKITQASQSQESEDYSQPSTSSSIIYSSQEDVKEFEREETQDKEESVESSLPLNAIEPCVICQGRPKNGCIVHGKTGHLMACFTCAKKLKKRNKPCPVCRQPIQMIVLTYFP
# Jurkat NFkB conf = lowers PMA/ionomycin-induced NF-kB signal in Jurkat cells | shares compounds with Jurkat NFkB inh | Jurkat NF-kB luciferase, 16 h | inhibition, % at 4 µM | hit rate 27% among 2,700 | AID 435020;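 active = inhibition reaching about 45% at 4 µM in either replicate, limit read from the data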;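 note: plate controls were PMA/ionomycin stimulated DMSO wells for no effect and unstimulated DMSO wells for full effect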
# Mdm2-MdmX conf = confirmation of human Mdm2/MdmX interaction inhibitors; shares compounds with Mdm2-MdmX inh; Mdm2-MdmX binding, luminescent assay; inhibition, % at 8 µM; hit rate 55% among 10,000; in the data active = inhibition above about 40%
# Full FLuc ctr = inhibits full-length luciferase, flagging false Mdm2/MdmX hits; shares compounds with Mdm2-MdmX inh; SaOS-2 full-length luciferase counterscreen, luminescence; inhibition, % at 8 µM; hit rate 77% among 6,200; AID 504607;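 active = mean inhibition at 8 µM reaching about 37%, which flags the compound as non-specific, limit read from the data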;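 note: p53-null SaOS-2 cells with luciferase driven by a doxycycline-inducible promoter; compound on cells about two nights before reading with doxycycline added after day one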
# * = called active by the depositor; nt = no result shown.
SMILES,Jurkat NFkB inh,VIM-2 inh,697 NFkB inh,aSyn UTR inh,IMP-1 inhibitor,Mdm2-MdmX inh,Jurkat NFkB conf,Mdm2-MdmX conf,Full FLuc ctr
CC1(C)N=C(N)N=C(N)N1c1ccc(Oc2ccc(Cl)cc2)c(Cl)c1,82*,-1,29,85*,-3,67*,66*,50*,88*
CC(C)C1=CC(=Nc2ccc(S(N)(=O)=O)cc2)C=C(C(C)C)C1=O,-4,1,-11,-9,2,28,nt,nt,nt
CCC(=O)NC(c1ccc(C)cc1)c1ccc2cccnc2c1O (configuration not stated),55*,-5,-6,81*,-5,79*,76*,86*,24
Cc1ccc(C(=O)NC2c3ccccc3-c3ccccc32)cc1,60*,1,-24,41,0,59*,2,58*,54*
CC1=NCCN1S(=O)(=O)c1cc([N+](=O)[O-])ccc1Cl,-21,-2,9,14,-2,4,nt,nt,nt
Cc1cc(N2CCOCC2)ccc1/C=C1\SC(=O)N(C(C)C)C1=O,-170,0,-101,-115,-3,-220,-58,nt,nt
C=CCOc1c(Cl)cc(CNc2ccc(C)c(Cl)c2)cc1OC,60*,0,5,85*,-2,76*,36,77*,97*
CCOC(=O)CNS(=O)(=O)c1cc(-c2n[nH]c(=O)c3ccccc23)ccc1C,nt,2,nt,9,-1,nt,nt,nt,nt
CC(=O)Nc1ccc(S(=O)(=O)N(Cc2ccco2)CC2CCCO2)cc1 (configuration not stated),-9,-3,-23,-2,-2,8,nt,nt,nt
CCCC(=O)NC(c1ccccc1Cl)c1ccc2cccnc2c1O (configuration not stated),63*,-2,-5,68*,-4,87*,81*,89*,53*
COc1ccc(S(=O)(=O)NCc2ccccn2)cc1NC(=O)c1ccccc1C,55*,nt,-35,-26,nt,52*,15,71*,63*
CCOc1ccc(N(C)S(=O)(=O)c2ccc(-c3cc(C)no3)s2)cc1,58*,-3,-61,-59,-2,61*,52*,53*,84*
CC(c1ccco1)N(C(=O)C12CC3(C)CC(C)(CC(C)(C3)C1)C2)c1ccccn1 (configuration not stated),6,-2,2,10,-2,-14,nt,nt,nt
CCOC(=O)c1c(C)n(-c2ccc(F)cc2)c2ccc(O)cc12,-6,-5,-4,17,-2,11,nt,nt,nt
NC(=O)c1sc2nc3c(c(-c4cccnc4)c2c1N)CCC3,4,2,1,23,2,7,nt,nt,nt
Cc1nnc(NC(=O)CSc2nnc(CC(=O)Nc3ccccc3F)n2C)s1,-6,0,12,-11,-3,6,nt,nt,nt
Cc1ccc(S(=O)(=O)Nc2cccc(-c3ccc4nncn4n3)c2)cc1,59*,nt,-8,17,nt,63*,48*,78*,66*
CCOc1cccc(/C=N/Nc2ccc(S(=O)(=O)N(CC)CC)cn2)c1O,60*,-4,-34,88*,-2,81*,46,85*,55*
Cc1cc(C(C)(C)C)cc(C)c1C(=O)O,4,-1,10,9,-3,-6,nt,nt,nt
O=C(Sc1cccc2cccnc12)c1ccccc1Br,101*,-4,-97,-242,-3,97*,69*,90*,4
COc1ccc(NS(=O)(=O)c2cccc(C(=O)N3CCCC3)c2)cc1,2,nt,-4,-7,nt,-2,nt,nt,nt
CCCCC(=O)NC(c1ccc(Cl)cc1Cl)c1ccc2cccnc2c1O (configuration not stated),51*,-2,-25,92*,-3,77*,75*,87*,51*
S=C(NCCCN1CCOCC1)N1CCN(c2nc(-c3ccc(Cl)cc3)cs2)CC1,51*,0,21,-8,-2,62*,20,11,nt
CCOC(=O)C(C)Oc1cccc2c(=O)n(CC(=O)NCc3ccc4c(c3)OCO4)ccc12 (configuration not stated),52*,-2,-62,65*,-5,54*,54*,59*,57*
CSc1ccc(S(=O)(=O)N2c3ccccc3CC2C)cc1 (configuration not stated),55*,-1,-4,-56,-2,53*,27,54*,65*
SMILES,Jurkat NFkB inh,VIM-2 inh,697 NFkB inh,aSyn UTR inh,IMP-1 inhibitor,Mdm2-MdmX inh,Jurkat NFkB conf,Mdm2-MdmX conf,Full FLuc ctr
O=c1c2ccccc2nc2sc(Nc3ccc(F)cc3)nn12,-157,nt,-154,nt,nt,0,-42,nt,nt
O=C(CCCc1ccccc1)Nc1ccccc1C(F)(F)F,5,-2,10,1,-2,0,nt,nt,nt
O=C(C#Cc1ccccc1)c1ccco1,51*,-4,-62,-141,-2,98*,18,68*,51*
Cc1ccc2nc3c(cc(C#N)c(=N)n3CCCN3CCOCC3)c(=O)n2c1,nt,-2,nt,nt,-4,nt,nt,nt,nt
Cn1nc(N2CCN(S(=O)(=O)c3ccccc3)CC2)c(=O)n(C)c1=O,-2,nt,11,nt,nt,-6,nt,nt,nt
CC1CCCN(C(=O)CCNC(=O)Cn2cnc3ccccc3c2=O)C1 (configuration not stated),-20,-4,-15,11,-1,-8,nt,nt,nt
COC(=O)c1c(-c2cccc3ccccc23)csc1NC(=O)Cc1ccc(OC)c(OC)c1,53*,1,-4,27,-1,62*,25,51*,48*
COc1cc(NC(=O)Cn2cnc3c(SC)nc(N)nc32)cc(OC)c1OC,-19,nt,-11,nt,nt,-45,nt,nt,nt
N#CCC(=O)Nn1c(=S)[nH]c2ccccc2c1=O,5,-3,13,14,-3,31,nt,nt,nt
CCC(C(=O)N1CCOCC1)n1c2ccccc2c2nc(=O)cc(C)n21 (configuration not stated),0,-2,-1,12,-2,20,nt,nt,nt
CN1CCN(c2ccc([N+](=O)[O-])cc2C(=O)c2ccc(Br)cc2)CC1,73*,-1,-31,67*,-1,54*,26,59*,60*

# Source: PubChem (several laboratories)
